Experimental data of several laboratories.
Compare with care: the assays were run in different laboratories.
Target: SRSF protein kinase 1 (SRPK1, Homo sapiens, UniProt Q96SB4)

| SMILES | test | setting | quantity | result |
| --- | --- | --- | --- | --- |
| N#CC1(c2ccccn2)CCN(Cc2cc(C(=O)N3CCCC3)c(=O)n3ccccc23)CC1 | cell-free assay, competition with immobilised ligand | 1 µM | remaining binding | 85% |
| CCN(CC)CCNC(=O)c1c(C)[nH]c(/C=C2\C(=O)Nc3ccc(F)cc32)c1C | enzyme activity, inhibitor | 10 µM | inhibition | 9% |
| CC(C)(C)C(=O)c1sc(NC2CCCCC2)nc1N | enzyme activity, inhibitor | 10 µM | remaining activity | 92% |
| N#CCCc1ccc2c(c1)-c1[nH]c3ccc([N+](=O)[O-])cc3c1CC(=O)N2 | cell-free assay | 0.5 µM | remaining signal | 107% |
| Nc1nc(NC2CCCCC2)sc1C(=O)c1ccccc1 | enzyme activity, inhibitor | 10 µM | remaining activity | 93% |
| O=C(Nc1ccc(Oc2ccc(F)cc2)cc1)N1CCc2ncccc2[C@H]1c1ccc(F)cc1 | cell-free assay, competition with immobilised ligand | 1 µM | remaining binding | 94% |
| CN1CC(Oc2cnc(C#N)cc2-c2ccn3nc(NC(=O)C4CC4)cc3c2)C1 | enzyme activity, inhibitor | 1 µM | inhibition | -2% |
| O=C(NS(=O)(=O)c1ccc(NCC2CCOCC2)c([N+](=O)[O-])c1)c1ccc(N2CCN(Cc3ccc(C(F)(F)F)cc3-c3ccc(Cl)cc3)CC2)cc1Oc1cnc2[nH]ccc2c1 | cell-free assay, competition with immobilised ligand | 1 µM | remaining binding | 100% |
| C=CC(=O)Nc1cc(Nc2nccc(Nc3cc(Cl)c(F)cc3C(C)(C)O)n2)c(OC)cc1N1CC[C@@H](N(C)C)C1 | enzyme activity, inhibitor | 1 µM | inhibition | 2% |
| O=C(NCCCC1CCCCC1)c1ccc(CNC(=O)c2cnn(-c3ccccc3)c2C(F)(F)F)cc1 | cell-free assay, competition with immobilised ligand | 0.1 µM | remaining binding | 95% |
| CCOc1cc(-c2nncn2C)ccc1Nc1ncc2cc(C)nc(NCC(C)(C)C)c2n1 | enzyme activity, inhibitor, FRET | 1 µM | inhibition | < 15% |
| CC(C)(C)c1nc2c(s1)c1nc(N)ncc1c1ccc(NS(=O)(=O)c3c(F)cccc3F)c(F)c12 | enzyme activity, inhibitor, radiometric | 1 µM | remaining activity | 99% |
| Cc1c[nH]c2nccc(Oc3c(F)cc(Nc4cc(Cl)nc(N)n4)cc3F)c12 | cell-free assay, competition with immobilised ligand | 0.1 µM | remaining binding | 100% |
| O=C1Nc2ccc(Cl)cc2C1=Cc1cc(Cl)c(O)c(Cl)c1 | cell-free assay | 0.5 µM | remaining signal | 106% |
| CC(=O)N1CCC(c2ccc(C(=O)NC(=N)N)cc2C(F)(F)F)CC1 | cell-free assay, competition with immobilised ligand | 1 µM | remaining binding | 86% |
| O=C(Nc1cnn(-c2csc(C(=O)NC3COC3)c2)c1)Nc1ccccc1Cl | enzyme activity, inhibitor | 5 µM | remaining activity | 98.7% |
| CC(C)(O)[C@H]1CC[C@H](Nc2ccc3ncc(-c4cccc(C(F)(F)F)c4)n3n2)CC1 | enzyme activity, inhibitor | 1 µM | remaining activity | 100% |

| SMILES | test | setting | quantity | result |
| --- | --- | --- | --- | --- |
| COc1ccc(COc2ccc(Cc3cnc(N)nc3N)cc2OC)cc1 | cell-free assay | 0.5 µM | remaining signal | 90.4% |
| COc1cc(Nc2cnc(C#N)c(O[C@H](C)CN(C)C)n2)ncc1-c1cnn(C)c1 | enzyme activity, inhibitor, radiometric | 10 µM | remaining activity | 88% |
| Cc1ccc(NC(=O)c2ccc(C)c(C(F)(F)F)c2)cc1C#Cc1nn(C2CCC(O)CC2)c2ncnc(N)c12 (stereo not drawn) | cell-free assay | 10 µM | remaining signal | 106% |
| Cc1cc(-n2nc(Cc3cc(F)cc(C(F)(F)F)c3)nc2C)ccc1C(N)=O | cell-free assay, competition with immobilised ligand | 1 µM | remaining binding | 81% |
| COc1cc2ncnc(Nc3ccc(Oc4ccccc4)c(C)c3C)c2cc1OC | enzyme activity, inhibitor | 1 µM | inhibition | 1% |
| FC(F)(F)Oc1cccc(-c2cnc3ccc(-c4ccncc4)nn23)c1 | enzyme activity, inhibitor, radiometric | 5 µM | activity vs control | 96% |
| CN(c1ncccc1CNc1nc(Nc2ccc3c(c2)CC(=O)N3)ncc1C(F)(F)F)S(C)(=O)=O | enzyme activity, inhibitor | 1 µM | inhibition | 33.5% |
| O=C(Nc1cnn(-c2csc(C(=O)NC3COC3)c2)c1)Nc1c(F)cccc1Cl | enzyme activity, inhibitor | 5 µM | remaining activity | 104% |
| Cc1ccc(Nc2nccc(N(C)c3ccc4c(C)n(C)nc4c3)n2)cc1S(N)(=O)=O | enzyme activity, inhibitor | 0.3 µM | inhibition | -7% |
| c1ccc(CNc2nc(N3CCOc4ccccc43)nc3c2CCCC3)cc1 | target engagement in cells, inhibitor, chemoproteomics | 20 mM | inhibition | 4.3% |
| Oc1cccc(-c2nc(N3CCOCC3)c3oc4ncccc4c3n2)c1 | enzyme activity, inhibitor | 10 µM | remaining activity | 116% |
| CNC(=O)c1cc(Oc2ccc(NC(=O)Nc3ccc(Cl)c(C(F)(F)F)c3)cc2)ccn1 | enzyme activity, inhibitor | 0.3 µM | inhibition | -2% |
| Cn1c(=O)n(-c2ccc(C(C)(C)C#N)cc2)c2c3cc(-c4cnc5ccccc5c4)ccc3ncc21 | enzyme activity, inhibitor | 10 µM | remaining activity | 106% |
| O=C(N1CCS(=O)(=O)CC1)N1C[C@H](c2ccc(OC(F)(F)F)cc2)C[C@H](c2nc(C3CC3)no2)C1 | cell-free assay, competition with immobilised ligand | 1 µM | remaining binding | 100% |
| Cc1ccc(C(=O)Nc2ccc(CN3CCN(C)CC3)c(C(F)(F)F)c2)cc1C#Cc1cnc2cccnn12 | enzyme activity, inhibitor | 23.5 nM | remaining activity | 98% |
| Cc1ccc(NC(=O)c2ccc(CN3CCN(C)CC3)cc2)cc1Nc1nc(-c2cccnc2)cs1 | cell-free assay | 0.5 µM | remaining signal | 98.9% |
